Source: PubChem (several laboratories)
XBP1 UPR activ: activators of adaptive arm of unfolded protein response (XBP1). CHO-XBP1 luciferase reporter, IRE1-XBP1 UPR activation, luminescence; percent of tunicamycin response, DMSO as zero. activation, % at 20 µM. 330,000 compounds, 0.33% hits. AID 463104;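 active means versus positive control, 20 µM dose yields 30% or more activation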;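 further: 100% = tunicamycin at 10 µg/mL and 0% = DMSO only wells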
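Signal: luciferase luminescence; Assay system: CHO-XBP1 luciferase reporter cells; Amount: one thousand reporter cells per well; Dosing: 20 µM single concentration, DMSO 1%; Benchmarks: high control tunicamycin 10 µg/mL final, low control DMSO vehicle only; Schedule: 6 h compound exposure at 37 °C, 5% CO2; Evaluation: percent activation relative to tunicamycin reference.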
aDG glyco up: alpha-DG glycosylation activation. Pro5-aDG cells, alpha-DG glycosylation AlphaScreen (IIH6); 0% Pro5, 100% B10-LARGE cell signal. activation, % at 10 µM. 360,000 compounds, 0.22% hits. AID 624168;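 active means activation of at least 8% versus controls, or a plate z-score of at least 8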;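 further: Pro5 are CHO cells carrying HIG-tagged alpha-DG that lacks glycosylation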
CHOP UPR activ: activators of apoptotic arm of unfolded protein response (CHOP) | CHO-CHOP luciferase reporter, UPR activation, luminescence; percent of tunicamycin response over DMSO baseline | activation, % at 10 µM | 330,000 compounds, 0.34% hits | AID 449763;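 active means at 10 µM dose, activation of 40% or more, normalized to positive control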;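 further: 100% = tunicamycin at 10 µg/mL and 0% = DMSO alone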
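Material: CHO-CHOP cells, stable luciferase reporter of PERK-eIF2a-CHOP signalling; quantity: 500 reporter cells seeded per well; buffer or medium: F12 medium containing 10% fetal bovine serum; compound: one dose, 10 µM in 0.5% DMSO; incubation: 6 h compound treatment, 37 °C; measured by: Steady-Glo luciferase luminescence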
CHOP inhibitor: CHOP inhibition in unfolded protein response. CHO-K1 CHOP-promoter luciferase, tunicamycin-induced, 15-18 h. inhibition, % at 10 µM. 220,000 compounds, 3.8% hits. AID 2732;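 active means compounds that reduced the stress-induced luciferase reporter signal by more than about 70% of percent inhibition, limit read from the data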;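 further: 0% = tunicamycin plus vehicle and 100% = wells without tunicamycin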
MPTP inh: permeability transition pore inhibition. inhibition, % at 10 µM. isolated mouse mitochondria, Ca2+ swelling absorbance, 30 min. 360,000 compounds, 1.4% hits;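 active means inhibition of 50% or more, scaled per plate between neutral and stimulator controls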;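 further: 0% = DMSO wells given calcium and 100% = 1 mM EGTA wells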
NR3A LBD binder: modulators (binders) of human NR3A ligand-binding domain | NR3A LBD differential scanning fluorimetry, Tm shift; 0% = protein alone, 100% = glycine-bound protein | 340,000 compounds, 2.5% hits | Tm shift relative to glycine control, % at 25 µM;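 active means melting temperature shift of at least 10% of the positive control shift, at one fixed dose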
MPTP counter: membrane potential counter-screen of mitochondrial pore inhibitors; shares compounds with MPTP inh; isolated mitochondria, Rhodamine 123 fluorescence; inhibition, % at 10 µM; 5,000 compounds, 78% hits; in the data active means inhibition above about 22%;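 further: 0% = DMSO vehicle and 100% = positive control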
MPTP abs DR: MPTP inhibition, dose response swelling confirmation | IC50, µM | 780 compounds, 58% hits | isolated mitochondria swelling, absorbance | shares compounds with MPTP inh; in the data active means IC50 below about 20 µM
MPTP counter DR: MPTP inhibitor counter-screen activity, dose response. shares compounds with MPTP inh. isolated mitochondria counterscreen, fluorescence read-out. IC50, µM. 780 compounds, 49% hits. AID 651564; in the data active means IC50 below about 80 µM
The depositor's hits bear a star; i = inactive; · = no result given; ! = not active in a repeat. Rows were chosen to be rich in hits. Some 5.6% of all compounds tested hit in one or more screens of this group.

SMILES	XBP1 UPR activ	aDG glyco up	CHOP UPR activ	CHOP inhibitor	MPTP inh	NR3A LBD binder	MPTP counter	others
NC(=O)c1ncn([C@@H]2O[C@H](CNC(=O)[C@H](N)CSCc3ccccc3)[C@@H](O)[C@H]2O)n1	·	0	·	·	-2	2	·
Cc1cc(Cl)ccc1NC(=S)NCCC(c1ccccc1)c1ccccc1	0	2	-1	50	100*	9	97*
CCN(CC)S(=O)(=O)c1ccc(C)c(NC(=O)COC(=O)C=C(C)C)c1	-1	0	0	-1	-1	0	·
COc1ccc(-c2csc(NC(=O)c3ccc(N4C(=O)CCC4=O)cc3)n2)cc1	2	0	-3	-21	-3	1	·
Cc1cc(/C=C2\C(=N)N3N=C(C(C)C)SC3=NC2=O)c(C)n1Cc1ccccc1	-4	0	-1	3	5	1	·
CC(C)=C(C#N)c1nc2ccccc2s1	1	0	0	2	0	0	·
O=[N+]([O-])c1cc(S(=O)(=O)Nc2cccc(C(F)(F)F)c2)ccc1-n1nnc2ccccc21	4	0	-3	-5	92*	19*	84*
CCN1CCN(Cc2ccc(NC(=O)c3ccc(C)c(NC(=O)C(=O)c4c[nH]c5ccccc45)c3)cc2C(F)(F)F)CC1	17	0	25	92*	94*!	3	-12
Cc1ccc(C)c(Nc2nc(-c3ccncc3)nc3ccccc23)c1	0	0	3	·	1	-5	·
COc1ccc(CSCCNC(=S)Nc2ccccc2)cc1Cl	-2	3	-1	29	78*	5	90*
Cc1ccc(C2(C)NC(=O)N(CC(=O)Nc3ccc(Cl)c(S(=O)(=O)N4CCCCC4)c3)C2=O)cc1 (stereo unspecified)	-5	0	0	·	-2	5	·
Cc1nc(NCCc2ccccc2)c2oc3ccccc3c2n1	1	3	5	76*	97*	-1	75*
Cc1cc(C)n(Cc2ccccc2)c(=O)c1S(=O)(=O)c1ccccc1	-2	0	-2	1	-2	-1	·
CCC(=O)OCCn1c(=O)c2ccccc2c2ccccc2c1=O	1	0	0	19	1	-1	·
CCn1nc(C)cc1C(=O)n1nc(C)c(Sc2ncccn2)c1C	-2	0	-2	28	69*	2	27*
Cc1cc(C)c2oc(C(=O)Nc3ccc(S(=O)(=O)N4CCC(C)CC4)cc3)cc(=O)c2c1	-1	0	3	42	60*	0	-8	MPTP abs DR=>100;MPTP counter DR=>80
Cc1ccc(-c2nc(C#N)c(NCc3cccc4c3OCO4)o2)cc1	1	0	4	50	5	-19	·
O=C(Cc1ccc(S(=O)(=O)N2CCOCC2)s1)Nc1cc(C(F)(F)F)ccc1N1CCCC1	0	0	-1	·	-1	-1	·
O=C(CCCN1C(=O)/C(=C\c2cccs2)SC1=S)Nc1cc([N+](=O)[O-])ccc1O	-3	0	-1	·	74*	23*	64*
Cc1nc(OCc2ccccc2)c2ccccc2n1	-1	0	2	17	72*	-2	15	MPTP abs DR=12*;MPTP counter DR=27*
COC[C@@H]1CCCN1[C@@H]1CS(=O)(=O)N[C@H]1COCc1ccccc1	·	0	·	·	0	·	·
S=C(NCc1ccc(Cl)cc1Cl)NC1CCCCC1	-3	0	0	62	106*	32*	85*
O=C(O)c1cccc2c1C(=O)c1ccc(N3CCN(Cc4ccc5c(c4)OCO5)CC3)cc1S2(=O)=O	·	0	·	·	2	·	·
CC12CCC(=O)N1C(C(=O)N1CCN(S(=O)(=O)c3ccc(Br)cc3Cl)CC1)CS2 (stereo unspecified)	-2	0	1	·	-2	-5	·
CC(C)NC(=S)N/N=C/c1cc(Br)ccc1O	0	4	5	77*	93*	-2	61*
SMILES	XBP1 UPR activ	aDG glyco up	CHOP UPR activ	CHOP inhibitor	MPTP inh	NR3A LBD binder	MPTP counter	others
O=C(NC1CCCCC1)N1CCC(c2nc3ccccc3[nH]2)CC1	-1	0	-1	9	-1	2	·
COC(=O)C1=C(C)N(Cc2ccccc2)C(=NCc2cccc(C(F)(F)F)c2)N[C@H]1c1cccc(C(F)(F)F)c1	-7	-1	35	·	88*	-15	-1
COc1ccc(NC(=O)c2ccccc2[N+](=O)[O-])cc1	-1	0	1	-8	0	-3	·
S=C(NCC1CCCCC1)Nc1ccc(Oc2ccccc2)cc1	1	3	3	73*	86*	16*	86*
CCCN1CCN(C(=S)Nc2ccc([N+](=O)[O-])cc2)CC1	-1	0	2	7	60*	1	66*
Cc1ccc(CN2CCN(CC(=O)NCCCN3CCN(c4ccc(F)cc4)CC3)C2=O)cc1	-1	1	-1	73*	56*	2	12	MPTP abs DR=14*;MPTP counter DR=18*
Cc1ccc(C)c2sc(NC(=O)C3CC3)nc12	3	0	1	·	-1	9	·
O=C(Nc1nnc(C2=COCCO2)o1)c1ccc([N+](=O)[O-])cc1	-3	0	0	·	3	0	·
Cc1ccc(-n2c(O)c(/C=N/Nc3ccc(S(=O)(=O)N4CCOCC4)cc3[N+](=O)[O-])c3ccccc3c2=O)c(C)c1	-3	-1	0	57	110*	-1	40*
CCCCCCc1cc2cc(S(=O)(=O)c3ccc(Cl)cc3)c(=O)oc2cc1O	-4	0	2	69	101*	106*	94*
Cc1ncc(CO)c(/C=N/NC(=S)Nc2cccc(Cl)c2)c1O	-2	0	-3	52	78*	27*	79*
COc1ccc(-c2nc3ccc(C)cn3c2NCc2ccccc2)cc1SC1CCCCC1	-7	1	-7	·	98*	-40	95*
Cc1ccccc1CSCCNC(=S)Nc1ccccc1	-2	0	-2	-8	57*	-3	78*
CC1=CC(C)C2(COC(=O)Nc3ccccc3)COC(C)C1C2C (stereo unspecified)	-1	0	2	31	1	-3	·
O=C(Oc1ccc2ccc(OC(=O)N3CCCCCC3)cc2c1)N1CCCCCC1	1	1	3	69	69*	-3	81*
CCCN1CCN(CCCNC(=O)Cn2nc(C)n3c(cc4cc(OC)ccc43)c2=O)CC1	-7	0	1	·	1	1	·
